Holding throughout (conditions): in vivo
For series [1], the species on record is Mus musculus. Description: Biodistribution of [225Ac]-labeled compound in normal mice liver after 1 hr. Type of series: ADME, organism-based.
For series [2], the species on record is Mus musculus. As to the kind of experiment: Biodistribution of [225Ac]-labeled compound in normal mice kidney after 4 hr. The series is classed as ADME, organism-based. The essentials:
(§1)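 Normal female BALB/c mice received 2.5 µCi of 225Ac complex in 200 µL MES buffer (pH 6.2) by tail-vein injection. All complexes except Ac-acetate were Chelex-purified (0.1 M NH4OAc, pH 5.0) beforehand. Three to five animals were killed per time point. Tissues were weighed and counted for 225Ac 4 h later to allow nuclear equilibration, against external standards from the dose dilutions. Results are expressed as %ID/g.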

The species entered for series [3] is Mus musculus. As to the kind of experiment: Biodistribution of [225Ac]-labeled compound in normal mice heart after 4 hr. The series is classed as ADME, organism-based.
Series [4] is filed under the species Mus musculus. Description: Biodistribution of [225Ac]-labeled compound in normal mice blood after 120 hr. The series is classed as ADME, organism-based.
For series [5], the species on record is Mus musculus. Description: Biodistribution of [225Ac]-labeled compound in normal mice spleen after 120 hr. Type of series: ADME, organism-based.
The species entered for series [6] is Mus musculus. As to the kind of experiment: Biodistribution of [225Ac]-labeled compound in normal mice spleen after 1 hr. Type of series: ADME, organism-based.
The species named for series [7] is Mus musculus. As to the kind of experiment: Biodistribution of [225Ac]-labeled compound in normal mice bone after 24 hr. The series is classed as ADME, organism-based, Bone element.
For series [8], the species on record is Mus musculus. As to the kind of experiment: Biodistribution of [225Ac]-labeled compound in normal mice liver after 120 hr. The series is classed as ADME, organism-based.
For series [9], the species on record is Mus musculus. Description: Biodistribution of [225Ac]-labeled compound in normal mice kidney after 24 hr. The series is classed as ADME, organism-based.
The species named for series [10] is Mus musculus. Description: Biodistribution of [225Ac]-labeled compound in normal mice blood after 4 hr. The series is classed as ADME, organism-based.
The species named for series [11] is Mus musculus. As to the kind of experiment: Biodistribution of [225Ac]-labeled compound in normal mice spleen after 24 hr. The series is classed as ADME, organism-based.
The species named for series [12] is Mus musculus. As to the kind of experiment: Biodistribution of [225Ac]-labeled compound in normal mice heart after 120 hr. Type of series: ADME, organism-based.
Series [13] is filed under the species Mus musculus. Description: Biodistribution of [225Ac]-labeled compound in normal mice liver after 24 hr. Type of series: ADME, organism-based.
For series [14], the species on record is Mus musculus. Description: Biodistribution of [225Ac]-labeled compound in normal mice liver after 4 hr. The series is classed as ADME, organism-based.
The species entered for series [15] is Mus musculus. As to the kind of experiment: (§2) Biodistribution of [225Ac]-labeled compound in normal mice kidney after 120 hr. Type of series: ADME, organism-based.
The species entered for series [16] is Mus musculus. As to the kind of experiment: Biodistribution of [225Ac]-labeled compound in normal mice spleen after 4 hr. Type of series: ADME, organism-based.
For series [17], the species on record is Mus musculus. As to the kind of experiment: Biodistribution of [225Ac]-labeled compound in normal mice blood after 24 hr. Type of series: ADME, organism-based.
The species entered for series [18] is Mus musculus. Description: Biodistribution of [225Ac]-labeled compound in normal mice kidney after 1 hr. Type of series: ADME, organism-based.
For series [19], the species on record is Mus musculus. Description: Biodistribution of [225Ac]-labeled compound in normal mice bone after 1 hr. Type of series: ADME, organism-based, Bone element.
Series [20] is filed under the species Mus musculus. As to the kind of experiment: Biodistribution of [225Ac]-labeled compound in normal mice heart after 1 hr. Type of series: ADME, organism-based.
The species named for series [21] is Mus musculus. Description: Biodistribution of [225Ac]-labeled compound in normal mice blood after 1 hr. Type of series: ADME, organism-based.
The species entered for series [22] is Mus musculus. Description: Biodistribution of [225Ac]-labeled compound in normal mice heart after 24 hr. Type of series: ADME, organism-based.
Series [23] is filed under the species Mus musculus. As to the kind of experiment: Biodistribution of [225Ac]-labeled compound in normal mice bone after 120 hr. The series is classed as ADME, organism-based, Bone element.
The species named for series [24] is Mus musculus. As to the kind of experiment: Biodistribution of [225Ac]-labeled compound in normal mice bone after 4 hr. Type of series: ADME, organism-based, Bone element.
The species entered for series [25] is Mus musculus. The series is described as §2. The series is classed as ADME, organism-based. Put shortly: as §1
This is another data set of the same source.

Molecules are shown by their SMILES. A value given as a limit tells only on which side of the number the result lay.

As to `O=C(O)CN1CCN(CC(=O)O)CCN(CC(=O)O)CCN(CC(=O)O)CCN(CC(=O)O)CCN(CC(=O)O)CC1`, the ID/g was 0.17% in the series listed under Mus musculus [1]; 0.71% in the series filed under Mus musculus [2]; 0.032% in the series filed under Mus musculus [3]; under 0.01% in the series listed under Mus musculus [4]; 0.03% in the series listed under Mus musculus [5]; 0.05% in the series listed under Mus musculus [6]. For the same compound, the ID/g was under 0.01% in the series listed under Mus musculus [7]; 0.26% in the series filed under Mus musculus [8]; 0.43% in the series filed under Mus musculus [9]; under 0.01% in the series filed under Mus musculus [10]; 0.03% in the series filed under Mus musculus [11]; 0.03% in the series listed under Mus musculus [12]. Moreover, the ID/g in the series listed under Mus musculus [13] was 0.19%; in the series listed under Mus musculus [14], 0.23%; in the series filed under Mus musculus [15], 0.25%; in the series filed under Mus musculus [16], 0.027%; in the series listed under Mus musculus [17], under 0.01%; in the series filed under Mus musculus [18], 0.72%. Besides, the ID/g was 0.06% in the series filed under Mus musculus [19]; 0.06% in the series listed under Mus musculus [20]; 0.03% in the series filed under Mus musculus [21]; under 0.01% in the series listed under Mus musculus [22]; 0.02% in the series listed under Mus musculus [23]; 0.025% in the series listed under Mus musculus [24].

In the case of `O=C(O)CN1CCN(CC(=O)O)CCN(CC(=O)O)CCN(CC(=O)O)CCN(CC(=O)O)CC1`, the ID/g in the series listed under Mus musculus [1] is on record as 12%; in the series listed under Mus musculus [2], 3.47%; in the series listed under Mus musculus [3], 2.34%; in the series listed under Mus musculus [4], under 0.01%; in the series listed under Mus musculus [5], 1.63%; in the series listed under Mus musculus [6] it was 0.83%. The ID/g in the series listed under Mus musculus [7] was 1.51%; in the series filed under Mus musculus [8], 22.3%; in the series listed under Mus musculus [9], 1.64%; in the series filed under Mus musculus [10] it was under 0.01%; in the series filed under Mus musculus [11], 0.8%; in the series listed under Mus musculus [12] it was 0.39%. The ID/g in the series filed under Mus musculus [25] is 1.28%; in the series filed under Mus musculus [13], 14.7%; in the series listed under Mus musculus [14], 16.4%; in the series listed under Mus musculus [16], 0.59%; in the series listed under Mus musculus [17], under 0.01%; in the series listed under Mus musculus [18] it was 5.6%. Further, the ID/g is reported as 1.75% in the series listed under Mus musculus [19]; 2.65% in the series listed under Mus musculus [20]; 1.33% in the series filed under Mus musculus [21]; 0.68% in the series listed under Mus musculus [22]; 1.6% in the series listed under Mus musculus [23]; 1.6% in the series listed under Mus musculus [24].

For `O=C(O)CN(CC(=O)O)[C@H](Cc1ccc([N+](=O)[O-])cc1)CN(CC(=O)O)[C@@H]1CCCC[C@H]1N(CC(=O)O)CC(=O)O`, the ID/g in the series listed under Mus musculus [1] is 8.85%; in the series filed under Mus musculus [2], 3.36%; in the series filed under Mus musculus [3] it was 1.51%; in the series filed under Mus musculus [4], under 0.01%; in the series listed under Mus musculus [5], 5.41%; in the series filed under Mus musculus [6], 0.71%. Moreover, the ID/g was 4.65% in the series listed under Mus musculus [7]; 23.9% in the series listed under Mus musculus [8]; 1.71% in the series listed under Mus musculus [9]; under 0.01% in the series listed under Mus musculus [10]; 0.63% in the series filed under Mus musculus [11]; 0.6% in the series filed under Mus musculus [12]. Further, the ID/g in the series filed under Mus musculus [25] is reported as 1.51%; in the series filed under Mus musculus [13], 12.8%; in the series filed under Mus musculus [14] it was 12.9%; in the series listed under Mus musculus [16], 0.4%; in the series listed under Mus musculus [17] it was under 0.01%; in the series listed under Mus musculus [18], 4.55%. Moreover, the ID/g is 4.34% in the series filed under Mus musculus [19]; 1.99% in the series listed under Mus musculus [20]; 0.86% in the series filed under Mus musculus [21]; 0.43% in the series filed under Mus musculus [22]; 4.18% in the series listed under Mus musculus [23]; 4.44% in the series filed under Mus musculus [24].

As for `O=C(O)CN1CCN(CC(=O)O)CCN(CC(=O)O)C(Cc2ccc([N+](=O)[O-])cc2)CN(CC(=O)O)CC1` (stereo unspecified), the ID/g in the series filed under Mus musculus [1] was 1.15%; in the series filed under Mus musculus [2] it was 0.8%; in the series filed under Mus musculus [3] it was 0.12%; in the series listed under Mus musculus [4], under 0.01%; in the series filed under Mus musculus [5] it was 0.03%; in the series listed under Mus musculus [6] it was 0.06%. The ID/g in the series filed under Mus musculus [7] is given as 0.98%; in the series filed under Mus musculus [8] it was 3.29%; in the series filed under Mus musculus [9] it was 0.48%; in the series listed under Mus musculus [10] it was under 0.01%; in the series filed under Mus musculus [11], 0.03%; in the series filed under Mus musculus [12], 0.11%. Besides, the ID/g in the series listed under Mus musculus [13] is 1.29%; in the series filed under Mus musculus [14] it was 2.04%; in the series listed under Mus musculus [15], 0.27%; in the series filed under Mus musculus [16], 0.04%; in the series listed under Mus musculus [17], under 0.01%; in the series filed under Mus musculus [18], 1.23%. Moreover, the ID/g in the series filed under Mus musculus [19] came to 1.54%; in the series filed under Mus musculus [20], 0.16%; in the series listed under Mus musculus [21], 0.24%; in the series listed under Mus musculus [22], 0.04%; in the series filed under Mus musculus [23], 2.87%; in the series filed under Mus musculus [24] it was 1.76%.
